Screens deposited in PubChem BioAssay by several laboratories.
The list is not random: actives were taken first. Their share in the collection is about 2.6%.
PolyA inhibitor: yeast polyadenylation inhibition; activity score, % at 12 µM; S. cerevisiae SKY197-pL101 polyadenylation reporter, beta-gal luminescence; efflux-impaired pdr1/pdr3 knockout yeast; score 100 = 6 SD above DMSO; actives 0.02% (n = 300,000);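 active = lowest replicate activity score at least 50, where 100 means six control SD above control mean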;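 also: yeast exposed to compound for 9 h at 30 °C; higher score means more reporter readthrough which indicates perturbed polyadenylation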
proCasp3 act: procaspase-3 (human) activation; actives 0.11% (n = 330,000); activation, % at 8.5 µM; recombinant procaspase-3 D3A, Ac-DEVD-pNA absorbance 405 nm; P42574;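 active = activation above the mean of all tested compounds plus 3 SD, cut at about 21% in these data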;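 also: 0% = DMSO alone and 100% = DMSO wells spiked with extra 5 µM PC-3 D3A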
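assay system = Procaspase-3 D3A mutant | signal = absorbance at 405 nm, 0 and 120 min | times = 1 h preincubation plus 2 h reaction at 25 °C | repeats = single replicate | read-out = % activation between DMSO and enzyme-spiked controls | medium = Zinc-free HEPES saline buffer with Triton X-100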
proCasp7 act: activates human procaspase-7, counter-screen for procaspase-3 activators | P55210 | recombinant procaspase-7, Ac-DEVD-pNA absorbance 405 nm; D23A/D198A/D206A triple mutant, cannot self-cleave; scale: DMSO 0, 5 µM enzyme 100 | activation, % at 8.5 µM | actives 0.093% (n = 330,000) | AID 463210;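 active = percent activation above the screen-wide mean plus 3 SD, cut at about 25% in these data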
Target sequence (P55210 whole entry D23A/D198A/D206A): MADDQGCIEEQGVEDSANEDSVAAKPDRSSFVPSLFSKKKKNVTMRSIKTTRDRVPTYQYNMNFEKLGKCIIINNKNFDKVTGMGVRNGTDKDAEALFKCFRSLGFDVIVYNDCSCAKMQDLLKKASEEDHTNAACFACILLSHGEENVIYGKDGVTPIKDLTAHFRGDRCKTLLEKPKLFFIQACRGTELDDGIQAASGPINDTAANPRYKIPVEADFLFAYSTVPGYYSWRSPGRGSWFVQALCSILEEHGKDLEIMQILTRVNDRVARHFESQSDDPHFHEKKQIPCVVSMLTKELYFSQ
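Material: Procaspase-7 triple mutant (PC-7 D3A) | Quantity: 2 µM procaspase-7 mutant as dispensed | Reagent: DEVD-pNA substrate | Times: 1 h preincubation, 2 h reaction | Technique: 405 nm absorbance of p-nitroaniline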
AHR activator: activators of human aryl hydrocarbon receptor. AID 2796. activation, % at 5 µM. P35869. AHR-responsive luciferase reporter cells, luminescence. actives 2.5% (n = 320,000); in the data active = activation above about 47%;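 also: 0% = vehicle wells and 100% = reference agonist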
AHR act confirm: human AHR activation, confirmation; actives 87% (n = 2,300); activation, % at 9 µM; AID 2845; shares compounds with AHR activator; human cells, AHR-responsive luciferase reporter, luminescence; in the data active = activation above about 49%;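 also: HepG2 hepatoma cells carrying a DRE-driven firefly luciferase reporter; 0% = vehicle wells and 100% = reference agonist wells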
PXR counter: activates human PXR in AHR activator counter-screen | actives 88% (n = 2,300) | activation, % at 11.6 µM | shares compounds with AHR activator | cell-based PXR reporter, luciferase luminescence; in the data active = activation above about 11%;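 also: human hepatoma DPX-2 cells expressing full-length human PXR; 0% = DMSO and 100% = reference agonist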
The depositor's hits bear a star; nt = not tested or not shown.

SMILES	PolyA inhibitor	proCasp3 act	proCasp7 act	AHR activator	AHR act confirm	PXR counter
CNC(=O)c1[nH]cnc1C(=O)Nc1ccc(Cl)cc1	-2.2	3.4	4.5	121.3*	172.1*	34.9*
O=c1oc2cc(O)ccc2cc1-c1nc2c(s1)CCc1ccccc1-2	nt	-12.4	-6.2	13.7	nt	nt
COc1ccccc1C(=O)NC(=Nc1nc2ccccc2o1)NC(=O)c1ccccc1OC	-5.2	-2.5	-4.1	106.7*	132.7*	45.3*
N#C/C(=C\c1ccc[nH]1)C(=O)Nc1ccccc1Cl	0.8	4.6	2.7	96.0*	99.5*	28.7*
Cc1ccc(C(=O)Nc2cccc(C(F)(F)F)c2)cc1Nc1ncnc2nc[nH]c12	-4.3	4.3	1.0	83.7*	39.1	30.0*
O=C(Nc1ccc(Cl)cc1)c1ccc2snnc2c1	23.4	0.4	1.9	129.1*	103.3*	26.4*
COC(=O)c1ccc(N2CCN(c3ccccc3)CC2)c(N)c1	-15.1	-2.8	9.7	1.1	nt	nt
CC(C)(C)C(=O)CSc1nc2ncc(Br)cc2[nH]1	-7.4	-0.4	-3.0	83.8*	56.9*	125.1*
O=C(Nc1nc(-c2ccc(Br)cc2)cs1)c1cccnc1	0.8	2.3	12.0	8.8	nt	nt
COc1ccc(-c2nc3cnccn3c2Nc2ccc3c(c2)OCO3)cc1	-5.2	4.3	-0.2	105.1*	85.5*	144.3*
O=[N+]([O-])c1ccc(OCn2cncn2)cc1	6.5	3.5	-4.0	-0.5	nt	nt
COc1cccc(NC(=O)c2cccc(OC)c2OC)c1	-15.6	-0.7	10.3	34.0	nt	nt
COc1ccc(Cl)cc1C(=O)Nc1ccc2c(c1)OCCO2	-7.6	nt	nt	nt	nt	nt
COc1ccc(NC(=O)c2cc(=O)[nH]c3ccccc23)cc1	3.9	-5.5	16.1	99.9*	107.6*	20.2*
COc1ccccc1-c1noc(-c2ccccc2)n1	-21.2	-2.0	9.3	121.5*	101.1*	26.2*
O=C(c1cccc(S(=O)(=O)N2CCc3ccccc32)c1)N1CCN(c2ccccn2)CC1	-2.7	5.8	7.5	79.8*	93.1*	199.9*
c1cc(-c2cc3cc4c(cc3cn2)OCO4)cs1	nt	2.0	5.0	117.9*	114.2*	24.8*
COc1ccc(CNC(=O)c2cc3c(s2)CN(Cc2ccccc2)C3)cc1	5.4	-9.3	1.9	-0.5	nt	nt
Cc1ccc(N2CC3=C(C2=O)C(c2ccccc2)NC(=O)N3C)cc1 (stereo not given)	-10.7	4.2	8.0	-2.1	nt	nt
CCn1c(C)csc1=NC(=O)c1ccccc1O	-18.3	-0.5	-7.6	93.4*	94.5*	15.2*
Cc1cc(=O)c2ccccc2n1CC(=O)NCc1ccccc1	22.0	-1.2	-113.0	8.4	nt	nt
COc1ccc2c(C)nc(Nc3nc(C)cc(C)n3)nc2c1	-7.6	3.9	-3.8	108.7*	100.9*	20.8*
O=C(CSc1nc2cc(Cl)ccc2s1)NCc1ccc2c(c1)OCO2	-11.4	-2.8	2.1	108.4*	81.8*	33.6*
COc1cccc(OC)c1C1=NC(C)(C)CO1	-7.8	6.4	4.8	0.1	nt	nt
Cc1cccnc1Nc1nc(-c2ccc(F)cc2)cs1	-15.1	9.7	9.9	125.6*	131.5*	16.8*
SMILES	PolyA inhibitor	proCasp3 act	proCasp7 act	AHR activator	AHR act confirm	PXR counter
COc1ccc(-c2nc(-c3ccccc3OC)no2)cc1OC	nt	2.5	3.1	-5.6	nt	nt
S=c1nc2ccccc2c2nc(-c3ccccc3)[nH]n12	-19.7	-4.8	-0.1	106.4*	129.4*	22.6*
O=C(CN(Cc1ccccc1Cl)S(=O)(=O)c1ccc(Cl)cc1)N/N=C/c1ccc(C(=O)O)cc1	3.4	nt	nt	nt	nt	nt
Cc1ccc2nc3c(cc(C(=O)NC4CCS(=O)(=O)C4)n3Cc3ccccc3)c(=O)n2c1 (stereo not given)	0.3	0.6	0.5	1.1	nt	nt
Cc1ccc(-c2cc(-c3cccc(F)c3)n[nH]2)c(O)c1	-17.7	-3.9	12.4	126.0*	141.8*	15.9*
Cc1cc(SCC(=O)c2cccs2)nc2c(C)cccc12	-21.6	-3.8	-18.8	82.6*	99.9*	64.7*
